Active and inactive are the calls of the source. The rule behind the calls is not given here.
Columns and labels:
[1] = Superoxide radical scavenging activity at 1 mM upon incubation for 2 min at RT in pH 7.4 with PMS, NADH and NBT by nitroblue tetrazolium method
Rattus norvegicus [2] = experiment: Onset of arthritis measured as arthritic score at i.p. dose of 0.001 m mol/kg in rats injected intradermally with Freund's adjuvant after 14 days; type: functional
Outline: (§1)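 Fischer 344 rats, five per group, given Freund's adjuvant (0.6 mg desiccated Mycobacterium butyricum in 0.1 mL liquid paraffin) intradermally at tail base. Compound given ip at 0.001 mmol/kg from day 0, every other day for 24 days; absolute controls got vehicle only. Score: one point per inflamed wrist/ankle plus one per involved phalangeal joint, max five per limb, every 2 days from day 14. Run in duplicate.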

Rattus norvegicus [3] = experiment: Onset of arthritis measured as arthritic score at i.p. dose of 0.001 m mol/kg in rats injected intradermally with Freund's adjuvant after 24 days; type: functional; outline: as §1
Rattus norvegicus [4] = experiment: Duration of paralysis in rats (injected i.p. with 10 mg/1 mL/g of zoxazolamine) at i.p. dose of 0.001 m mol/kg after 24 days; type: functional
Outline: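 Fischer 344 rats, groups of five, given Freund's Adjuvant intradermally at tail base; compound ip 0.001 mmol/kg from day zero every other day for 24 days. On day 24, ≥12 h after last dose, zoxazolamine ip 10 mg/1 mL/g as aqueous Tween 80 suspension; paralysis duration timed. Run in duplicate.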

[5] = molecular target: Prostaglandin G/H synthase 1 (Homo sapiens) (UniProt P23219); conditions: at 1 mM
Chain of Prostaglandin G/H synthase 1 (Homo sapiens) (P23219 whole entry): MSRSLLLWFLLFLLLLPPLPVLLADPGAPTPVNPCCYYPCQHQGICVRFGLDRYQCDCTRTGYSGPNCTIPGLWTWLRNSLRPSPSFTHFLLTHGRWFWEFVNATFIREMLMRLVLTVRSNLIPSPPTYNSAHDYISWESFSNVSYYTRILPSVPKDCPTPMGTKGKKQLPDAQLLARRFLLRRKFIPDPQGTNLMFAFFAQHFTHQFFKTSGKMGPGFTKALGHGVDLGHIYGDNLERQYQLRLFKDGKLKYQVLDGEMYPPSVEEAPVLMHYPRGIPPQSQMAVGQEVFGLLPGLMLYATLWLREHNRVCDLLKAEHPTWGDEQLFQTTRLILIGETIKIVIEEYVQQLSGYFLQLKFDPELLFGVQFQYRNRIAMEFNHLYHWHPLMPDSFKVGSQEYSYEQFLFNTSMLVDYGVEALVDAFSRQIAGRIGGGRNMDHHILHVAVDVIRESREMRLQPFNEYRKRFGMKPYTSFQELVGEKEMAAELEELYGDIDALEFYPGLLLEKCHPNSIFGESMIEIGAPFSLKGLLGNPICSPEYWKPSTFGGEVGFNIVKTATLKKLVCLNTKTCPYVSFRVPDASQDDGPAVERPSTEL

Rattus norvegicus [6] = experiment: Onset of arthritis measured as arthritic score at i.p. dose of 0.001 m mol/kg in rats injected intradermally with Freund's adjuvant after 6 days; type: functional; outline: as §1
Rattus norvegicus [7] = experiment: Onset of arthritis measured as arthritic score at i.p. dose of 0.001 m mol/kg in rats injected intradermally with Freund's adjuvant after 16 days; type: functional; outline: as §1
[8] = molecular target: T1, Seed linoleate 13S-lipoxygenase-1 (Glycine max, UniProt P08170); experiment: Inhibitory concentration against soybean lipoxygenase upon incubation with sodium linoleate (0.1 mM) at RT
T1 sequence (P08170 whole entry): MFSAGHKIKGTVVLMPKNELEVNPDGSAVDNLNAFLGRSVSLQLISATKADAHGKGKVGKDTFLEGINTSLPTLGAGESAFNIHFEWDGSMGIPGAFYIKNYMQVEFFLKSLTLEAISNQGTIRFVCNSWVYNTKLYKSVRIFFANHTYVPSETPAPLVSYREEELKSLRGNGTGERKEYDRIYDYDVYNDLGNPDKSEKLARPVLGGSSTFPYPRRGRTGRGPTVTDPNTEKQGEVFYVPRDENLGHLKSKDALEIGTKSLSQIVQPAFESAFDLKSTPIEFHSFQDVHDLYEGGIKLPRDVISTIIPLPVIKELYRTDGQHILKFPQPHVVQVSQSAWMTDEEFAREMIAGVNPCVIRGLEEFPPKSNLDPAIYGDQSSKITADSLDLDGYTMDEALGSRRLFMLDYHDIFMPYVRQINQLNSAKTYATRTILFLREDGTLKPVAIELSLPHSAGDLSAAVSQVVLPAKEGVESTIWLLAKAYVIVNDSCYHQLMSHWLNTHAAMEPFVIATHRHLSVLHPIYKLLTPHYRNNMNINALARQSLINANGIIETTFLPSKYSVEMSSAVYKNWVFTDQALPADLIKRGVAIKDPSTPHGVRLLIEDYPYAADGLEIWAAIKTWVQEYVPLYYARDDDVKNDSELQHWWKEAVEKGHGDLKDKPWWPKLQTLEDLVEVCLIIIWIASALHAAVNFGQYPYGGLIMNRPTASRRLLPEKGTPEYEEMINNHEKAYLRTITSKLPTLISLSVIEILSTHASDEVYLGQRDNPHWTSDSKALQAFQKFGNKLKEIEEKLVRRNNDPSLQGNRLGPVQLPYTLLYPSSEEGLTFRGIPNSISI
Outline: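 Soybean lipoxygenase (0.2 mL enzyme solution, 1/3 ×10^4 w/v in saline) incubated at room temperature with test compounds in ethanol and sodium linoleate 0.1 mM as substrate. Conversion to 13-hydroperoxylinoleic acid followed at 234 nm and compared with NDGA as standard inhibitor. Run at least in triplicate; SD of absorbance under 10% of mean.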

Rattus norvegicus [9] = experiment: Onset of arthritis measured as arthritic score at i.p. dose of 0.001 m mol/kg in rats injected intradermally with Freund's adjuvant after 22 days; type: functional; outline: as §1
Rattus norvegicus [10] = experiment: Onset of arthritis measured as arthritic score at i.p. dose of 0.001 m mol/kg in rats injected intradermally with Freund's adjuvant after 4 days; type: functional; outline: as §1
Rattus norvegicus [11] = experiment: Onset of arthritis measured as arthritic score at i.p. dose of 0.001 m mol/kg in rats injected intradermally with Freund's adjuvant after 2 days; type: functional; outline: as §1
Rattus norvegicus [12] = experiment: Onset of arthritis measured as arthritic score at i.p. dose of 0.001 m mol/kg in rats injected intradermally with Freund's adjuvant after 8 days; type: functional; outline: as §1
Rattus norvegicus [13] = experiment: Onset of arthritis measured as arthritic score at i.p. dose of 0.001 m mol/kg in rats injected intradermally with Freund's adjuvant after 10 days; type: functional; outline: as §1
Rattus norvegicus [14] = experiment: Onset of arthritis measured as arthritic score at i.p. dose of 0.001 m mol/kg in rats injected intradermally with Freund's adjuvant after 12 days; type: functional; outline: as §1
Rattus norvegicus [15] = experiment: Onset of arthritis measured as arthritic score at i.p. dose of 0.001 m mol/kg in rats injected intradermally with Freund's adjuvant after 18 days; type: functional; outline: as §1
[16] = Percent heme protein dependent lipid peroxidation at (1 mM) upon incubation for 10 min at 37 degree C. in pH 7.4 with arachidonic acid and H2O2; type: functional
Outline: (§2)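 Heme 50 μM, arachidonic acid 0.4 mM, test compound and H2O2 0.5 mM incubated together for 10 min at 37 °C in KH2PO4–KOH buffer (50 mM, pH 7.4). Tested at 0.1 and 1 mM. At least triplicate; absorbance SD under 10% of mean.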

Rattus norvegicus [17] = experiment: Onset of arthritis measured as arthritic score at i.p. dose of 0.001 m mol/kg in rats injected intradermally with Freund's adjuvant after 0 days; type: functional; outline: as §1
Rattus norvegicus [18] = experiment: Percent change in body weight of (FA) adjuvant induced rats at i.p. dose of 0.001 m mol/kg after 24 days; type: functional
[19] = Percent heme protein dependent lipid peroxidation at (0.1 mM) upon incubation for 10 min at 37 degree C. in pH 7.4 with arachidonic acid and H2O2; type: functional; outline: as §2
Rattus norvegicus [20] = experiment: Onset of arthritis measured as arthritic score at i.p. dose of 0.001 m mol/kg in rats injected intradermally with Freund's adjuvant after 20 days; type: functional; outline: as §1
Rattus norvegicus [21] = experiment: Percent inhibition of carrageenan 2% (0.1 mL intradermal) induced paw edema at the i.p. dose of 0.01 m mol/kg in fisher 344 rats; n=5; type: functional
Outline: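 Right hind paw edema in Fischer 344 rats (150–200 g) induced by intradermal 0.1 mL 2% carrageenin in water. Rats killed 3.5 h after carrageenin; injected minus uninjected paw weight compared with water-treated controls and expressed as percent inhibition. Mean of two experiments, five animals per group; Student's t-test.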

[22] = Superoxide radical scavenging activity at 1 mM upon incubation for 2 min at RT in pH 7.4 with PMS, NADH and NBT by nitroblue tetrazolium method; no action
[23] = Percent heme protein dependent lipid peroxidation (0.1 mM) upon incubation for 10 min at 37 degree C. in pH 7.4 with arachidonic acid and H2O2; no action; type: functional; outline: as §2
[24] = Percent heme protein dependent lipid peroxidation (1 mM) upon incubation for 10 min at 37 degree C. in pH 7.4 with arachidonic acid and H2O2; no action; type: functional; outline: as §2

O=c1ccc2ccc(O)c(CN3CCOCC3)c2o1
Scavenging Activity [1]: 58.3% | Arthritic score (Rattus norvegicus [2]): 1.2 | Arthritic score (Rattus norvegicus [3]): 3.5 | Paralysis (Rattus norvegicus [4]): 212 min | inhibition [5]: 32% | Arthritic score (Rattus norvegicus [6]): 0 | Arthritic score (Rattus norvegicus [7]): 1.25 | IC50 [8]: > 1000 µM | Arthritic score (Rattus norvegicus [9]): 4.25 | Arthritic score (Rattus norvegicus [10]): 0 | Arthritic score (Rattus norvegicus [11]): 0 | Arthritic score (Rattus norvegicus [12]): 0 | Arthritic score (Rattus norvegicus [13]): 0 | Arthritic score (Rattus norvegicus [14]): 0 | Arthritic score (Rattus norvegicus [15]): 2.5 | Lipid peroxidation [16]: 19.9% | Arthritic score (Rattus norvegicus [17]): 0 | Change of body weight (Rattus norvegicus [18]): 7% | Lipid peroxidation [19]: 19.5% | Arthritic score (Rattus norvegicus [20]): 3.25 | Inhibition (Rattus norvegicus [21]): 75.7%

O=c1ccc2ccc(O)c(CNCCc3ccccc3)c2o1
Scavenging Activity [1]: 22.2% | IC50 [8]: 41 µM | Lipid peroxidation [16]: 5.5% | Lipid peroxidation [19]: 18.2% | Inhibition (Rattus norvegicus [21]): 31.2%

O=c1ccc2ccc(O)c(CN3CCNCC3)c2o1
Arthritic score (Rattus norvegicus [2]): 1.2 | Arthritic score (Rattus norvegicus [3]): 5.8 | Paralysis (Rattus norvegicus [4]): 292 min | inhibition [5]: 11% | Arthritic score (Rattus norvegicus [6]): 0 | Arthritic score (Rattus norvegicus [7]): 0 | IC50 [8]: 100 µM | Arthritic score (Rattus norvegicus [9]): 4.8 | Arthritic score (Rattus norvegicus [10]): 0 | Arthritic score (Rattus norvegicus [11]): 0 | Arthritic score (Rattus norvegicus [12]): 0 | Arthritic score (Rattus norvegicus [13]): 0 | Scavenging Activity [22]: No action | Arthritic score (Rattus norvegicus [14]): 0 | Arthritic score (Rattus norvegicus [15]): 3.2 | Lipid peroxidation [16]: 21.9% | Arthritic score (Rattus norvegicus [17]): 0 | Change of body weight (Rattus norvegicus [18]): 18.4% | Lipid peroxidation [19]: 19.5% | Arthritic score (Rattus norvegicus [20]): 3 | Inhibition (Rattus norvegicus [21]): 77.7%

NCCCNCc1c(O)ccc2ccc(=O)oc12
Scavenging Activity [1]: 50% | IC50 [8]: > 1000 µM | Lipid peroxidation [23]: No action | Lipid peroxidation [24]: No action | Inhibition (Rattus norvegicus [21]): 53.4%

CCCCCNCc1c(O)ccc2ccc(=O)oc12
IC50 [8]: 59 µM | Scavenging Activity [22]: No action | Lipid peroxidation [16]: 5.7% | Lipid peroxidation [19]: 8.6% | Inhibition (Rattus norvegicus [21]): 52.7%

CC(Cc1ccc(O)c(O)c1)C(C)Cc1ccc(O)c(O)c1 (configuration not stated)
Scavenging Activity [22]: inactive | Lipid peroxidation [16]: 26.1% | Lipid peroxidation [19]: inactive

CN1COc2ccc3ccc(=O)oc3c2C1
IC50 [8]: 42 µM | Lipid peroxidation [23]: No action | Lipid peroxidation [24]: No action | Inhibition (Rattus norvegicus [21]): 53.6%

O=c1ccc2ccc(O)c(CNCc3ccccc3)c2o1
IC50 [8]: 44 µM | Scavenging Activity [22]: No action | Lipid peroxidation [16]: 35.6% | Lipid peroxidation [19]: 19.5% | Inhibition (Rattus norvegicus [21]): 47.5%

CCNCc1c(O)ccc2ccc(=O)oc12
IC50 [8]: 52 µM | Lipid peroxidation [23]: No action | Scavenging Activity [22]: No action | Lipid peroxidation [16]: 5.5% | Inhibition (Rattus norvegicus [21]): 53.6%

CCCCCN(CCCCC)Cc1c(O)ccc2ccc(=O)oc12
IC50 [8]: 13 µM | Lipid peroxidation [23]: No action | Scavenging Activity [22]: No action | Lipid peroxidation [16]: 13.7% | Inhibition (Rattus norvegicus [21]): 46.2%

O=c1ccc2ccccc2o1 [COUMARIN]
Scavenging Activity [1]: 88.9% | Lipid peroxidation [16]: 19.2% | Lipid peroxidation [19]: 9.1% | Inhibition (Rattus norvegicus [21]): 30.2%

COc1ccc2c(c1)c(CC(=O)O)c(C)n2C(=O)c1ccc(Cl)cc1 [INDOMETHACIN]
Inhibition (Rattus norvegicus [21]): 47%

CC(C)CNCc1c(O)ccc2ccc(=O)oc12
Scavenging Activity [1]: 33.3% | IC50 [8]: 47 µM | Lipid peroxidation [23]: No action | Lipid peroxidation [24]: No action | Inhibition (Rattus norvegicus [21]): 55.4%

O=C(O)/C=C/c1ccc(O)c(O)c1
Scavenging Activity [1]: 86.1% | Lipid peroxidation [23]: inactive | Lipid peroxidation [16]: 5.5%

O=c1ccc2ccc(O)c(CN3CCCCC3)c2o1
IC50 [8]: 37 µM | Lipid peroxidation [23]: No action | Scavenging Activity [22]: No action | Lipid peroxidation [16]: 7.6% | Inhibition (Rattus norvegicus [21]): 47.4%

NCCNCc1c(O)ccc2ccc(=O)oc12
IC50 [8]: > 1000 µM | Lipid peroxidation [23]: No action | Scavenging Activity [22]: No action | Lipid peroxidation [16]: 22.1% | Inhibition (Rattus norvegicus [21]): 56%
